The values below come from ChEMBL document CHEMBL4715812, “Zampanolide Binding to Tubulin Indicates Cross-Talk of Taxane Site with Colchicine and Nucleotide Sites” (J Nat Prod, 2018).

Calls of active or inactive are those of the source. No cut-off for these calls is given here.

The species named for test [1] is Bos taurus. As to the kind of experiment: Covalent modification of compound-ligated activated form of calf brain dimeric tubulin assessed as effect on nucleotide binding affinity at E-site by measuring ratio of GTP concentration to tubulin concentration incubated for 1.5 hrs in presence or absence of 10 uM GTP followed by passage through sephadex G25 column by HPLC analysis (reference value: 1.94 +/- 0.03). In outline:
(§1)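 40 μM calf-brain tubulin in PEDTA buffer (10 mM NaPi, 1 mM EDTA, pH 7.0) incubated 1.5 h at 25 °C with 10% excess ligand or DMSO. Unbound nucleotide removed on Sephadex G-25 in PEDTA plus 10 μM GTP and […] at 4 °C. Aliquot diluted 20-fold in 10 mM NaPi, 1% SDS, pH 7.0; tubulin and nucleotide quantified, nucleotides by HPLC after extraction.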

Test [2] is filed under the species Bos taurus. The experiment in a line: Covalent modification of compound-ligated activated form of calf brain dimeric tubulin assessed as effect on nucleotide binding affinity at E-site by measuring ratio of GDP nucleotide concentration to tubulin concentration incubated for 1.5 hrs in presence or absence of 10 uM GTP followed by passage through sephadex G25 column by HPLC analysis (reference value: 0.06 +/- 0.03). An outline of the steps:
as §1

Test [3] is filed under the species Homo sapiens. The experiment in a line: Covalent modification of GAB-buffer assembled microtubule (unknown origin) assessed as effect on nucleotide binding affinity at E-site by measuring ratio of GTP concentration to tubulin concentration incubated for 30 mins in presence or absence of 1 mM GTP and measured after 20 mins by HPLC analysis (reference value: 1). In outline:
(§2)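 Calf-brain tubulin equilibrated in PEDTA (10 mM NaPi, 1 mM EDTA, pH 7.0), with 10% molar excess ligand or DMSO, then supplemented with 3.4 M glycerol, 1 mM EGTA, MgCl2 to 6 mM, and no nucleotide or 1 mM GTP. Assembled 30 min at 37 °C, spun 20 min at 37 °C, pellets washed in warm GAB without GTP. Tubulin measured, nucleotides extracted and quantified by HPLC.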

Test [4] is filed under the species Homo sapiens. As to the kind of experiment: Covalent modification of GAB-buffer assembled microtubule (unknown origin) assessed as effect on nucleotide binding affinity at E-site by measuring ratio of GDP concentration to microtubule concentration incubated for 30 mins in presence or absence of 1 mM GTP and measured after 20 mins by HPLC analysis (reference value: 1). An outline of the steps: as §2

The species entered for test [5] is Bos taurus. As to the kind of experiment: Induction of oligomerization calf brain tubulin assessed as formation of microtubule at 100 uM incubated for 30 mins in presence of GTP and 3 mM Mg2+ by electron micrography analysis.
For test [6], the species on record is Bos taurus. The experiment in a line: Induction of oligomerization of compound-ligated activated form of calf brain tubulin assessed as formation of double rings by measuring sedimentation coefficient at 55 uM incubated for 30 mins in presence of GDP and 3.31 mM Mg2+ by analytical ultracentrifugation. An outline of the steps: (§3)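 Calf-brain tubulin 50 μM in PEDTA with 55 μM zampanolide or DMSO, 1 mM GDP, 7 mM total (3.31 mM free) Mg2+, plus DTT; incubated 25 °C, 30 min, sedimentation velocity at 40 000 rpm; c(S) by least-squares boundary modelling corrected to water/20 °C; assembled polymer checked by uranyl acetate negative-stain EM.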

The species named for test [7] is Homo sapiens. As to the kind of experiment: Induction of oligomerization of compound modified microtubule (unknown origin) assessed as peloruside binding constant at 25 degreeC incubated for 30 mins followed by GTP addition and measured after 30 mins by HPLC analysis. The conditions noted are these: time 1.0 hrs. An outline of the steps:
(§4)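 Stabilized cross-linked microtubules (0.6 μM) preincubated 30 min, 25 °C with 10% excess zampanolide or DMSO in GAB (3.4 M glycerol, 10 mM NaPi, 1 mM EDTA, 6 mM MgCl2, 0.1 mM GTP, pH 6.7); peloruside 0.1–10 μM added, further 30 min at 25 °C; spun 20 min at 50 000 rpm; supernatant/pellet ligand by reverse-phase HPLC at 205/230 nm; Kb fitted, three independent measurements.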

Test [8] is filed under the species Bos taurus. The experiment in a line: Induction of oligomerization of compound-ligated activated form of calf brain tubulin assessed as formation of tetramers by measuring sedimentation coefficient at 55 uM incubated for 30 mins in presence of GDP and 3.31 mM Mg2+ by analytical ultracentrifugation. In outline:
as §3

For test [9], the species on record is Bos taurus. The experiment in a line: Induction of oligomerization of compound-ligated activated form of calf brain tubulin assessed as formation of dimers by measuring sedimentation coefficient at 55 uM incubated for 30 mins in presence of GDP and 3.31 mM Mg2+ by […]. In outline:
as §3

The species named for test [10] is Bos taurus. The experiment in a line: Induction of oligomerization of compound-ligated activated form of calf brain tubulin assessed as formation of microtubule by measuring sedimentation coefficient at 55 uM incubated for 30 mins in presence of GDP and 3.31 mM Mg2+ by electron micrography analysis. An outline of the steps: as §3
The species entered for test [11] is Bos taurus. The experiment in a line: Induction of oligomerization of compound-ligated activated form of calf brain tubulin assessed as oligomer formation by measuring sedimentation coefficient at 55 uM incubated for 30 mins in presence of GTP/GDP and 0.14 mM Mg2+ by analytical ultracentrifugation.
The species entered for test [12] is Bos taurus. As to the kind of experiment: Induction of oligomerization of compound-ligated activated form of calf brain tubulin at 55 uM incubated for 30 mins in presence of 0.1 mM GDP and 0.039 mM Mg2+ by analytical ultracentrifugation. An outline of the steps: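 Sedimentation velocity of 50 μM tubulin with 55 μM zampanolide or DMSO in PEDTA, 0.1 mM GDP, 1 mM total Mg2+ (0.039 mM free); 25 °C for 30 min, 40 000 rpm; c(S) fitted, corrected to water/20 °C.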

Test [13] is filed under the species Bos taurus. As to the kind of experiment: Induction of oligomerization of compound-ligated activated form of calf brain tubulin at 55 uM incubated for 30 mins in presence of 0.1 mM GTP and 0.028 mM Mg2+ by analytical ultracentrifugation. An outline of the steps:
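Sedimentation velocity of 50 μM tubulin with 55 μM zampanolide or DMSO in PEDTA, 0.1 mM GTP, 1 mM total Mg2+ (0.028 mM free); 25 °C for 30 min, 40 000 rpm; c(S) fitted, corrected to water/20 °C.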

For test [14], the species on record is Bos taurus. As to the kind of experiment: Induction of oligomerization of compound-ligated activated form of calf brain tubulin assessed as formation of microtubule at 55 uM incubated for 30 mins in presence of GTP and 3 mM Mg2+ by electron micrography analysis. In outline:
(§5)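 Tubulin 50 μM in PEDTA with 55 μM zampanolide or DMSO and 0.1 mM GTP; Mg2+ 1.5 mM total (0.14 mM free) or 3 mM total (0.77 mM free), free Mg2+ corrected for phosphate, nucleotide, EDTA binding; 25 °C, 30 min, then 40 000 rpm ultracentrifugation; c(S) distributions; negative-stain EM of samples.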

Test [15] is filed under the species Bos taurus. As to the kind of experiment: Induction of oligomerization of compound-ligated activated form of calf brain tubulin assessed as tubulin-tubulin interaction causing aggregation formation at 55 uM incubated for 30 mins in presence of GTP and 1.5 mM Mg2+ by analytical ultracentrifugation. In outline:
as §5

Test [16] is filed under the species Homo sapiens. The experiment in a line: Binding affinity to stabilized microtubule (unknown origin) at 25 degreeC incubated for 30 mins followed by GTP addition and measured after 30 mins by HPLC analysis. The settings on record: time 1.0 hrs. An outline of the steps: as §4
Test [17] is filed under the species Bos taurus. The experiment in a line: Binding affinity to zampanolide-modified calf brain tubulin.
Test [18] is filed under the species Bos taurus. The experiment in a line: Binding affinity to calf brain tubulin assessed as compound-protein complex stoichiometry ratio of 1:1 in absence of Mg2+ by spectrofluorometry analysis.
The species named for test [19] is Bos taurus. The experiment in a line: Binding affinity to zampanolide-modified calf brain tubulin assessed as compound-protein complex stoichiometry ratio of 1:1 in absence of Mg2+ by spectrofluorometry assay.

Consider `CC1=C[C@H]2[C@@H](O)[C@H](C)[C@@H](O)[C@@H]2[C@H]2[C@@H]3C4=C5O[C@@](C)(CC[C@H](OC4=O)[C@@H]5C)[C@@H]3C[C@@H]12`, for which the Ratio came to 1.83 in the test filed under Bos taurus [1], 0.02 in the test listed under Bos taurus [2], 1.03 in the test listed under Homo sapiens [3] and 0.97 in the test filed under Homo sapiens [4].

As to `C/C(=C\c1csc(C)n1)[C@@H]1C[C@@H]2O[C@]2(C)CCC[C@H](C)[C@H](O)[C@@H](C)C(=O)C(C)(C)[C@@H](O)CC(=O)O1`, in the test listed under Bos taurus [5], the result was Active.

As for `CC(=O)O[C@@]12CO[C@@H]1C[C@H](O)[C@@]1(C)C(=O)[C@H](O)C3=C(C)[C@@H](OC(=O)[C@H](O)[C@@H](NC(=O)OC(C)(C)C)c4ccccc4)C[C@@](O)([C@@H](OC(=O)c4ccccc4)[C@H]21)C3(C)C`, the Ratio in the test listed under Homo sapiens [3] was 1.02; in the test listed under Homo sapiens [4], 1.03.

For the molecule `C=C1C[C@@H]2C/C=C/C(=O)C/C(C)=C\C=C\C(=O)O[C@H]([C@H](O)NC(=O)/C=C\C=C\C)C/C(C)=C/[C@H](C1)O2`, the S20,w in the test listed under Bos taurus [6] was 36 Svedberg; in the test filed under Bos taurus [8] it was 8 Svedberg; in the test listed under Bos taurus [9] it was 6 Svedberg; in the test filed under Bos taurus [10] it was > 50 Svedberg; in the test listed under Bos taurus [11] it was 9 Svedberg; in the test filed under Bos taurus [14], > 50 Svedberg. Also, the Ratio in the test filed under Bos taurus [1] came out at 0.91; in the test filed under Bos taurus [2], 0.04; in the test filed under Homo sapiens [3], 0.92; in the test filed under Homo sapiens [4], 0.84. The Kb in the test listed under Homo sapiens [7] was 3.1 10^6/M. For the same molecule, the outcome in the test listed under Bos taurus [12], in the test filed under Bos taurus [13] and in the test filed under Bos taurus [15] was inactive.

On to `C=C1C[C@H]2C/C=C/C(=O)C/C(C)=C\C=C\C(=O)O[C@@H](C=O)C/C(C)=C/[C@@H](C1)O2`, for which the Ratio in the test listed under Bos taurus [1] turned out to be 1.33; in the test listed under Bos taurus [2], 0.03; in the test filed under Homo sapiens [3] it was 0.95; in the test filed under Homo sapiens [4] it was 0.84.

In the case of `CC[C@H](/C=C(/C)[C@@H]1C[C@@H](OC)C[C@H](O)C(C)(C)[C@@]2(O)O[C@@H](C[C@@H](OC)[C@H](O)C(=O)O1)C[C@@H](OC)[C@H]2O)CO`, in the test filed under Homo sapiens [16], the Kb was 4 10^6/M.

Take `COc1ccc(-c2ccc(OC)c(=O)cc2)c(OC)c1OC`: the Kb in the test listed under Bos taurus [17] was 4.5 10^6/M. The result in the test filed under Bos taurus [18] and in the test listed under Bos taurus [19] was Active.
